Source: PubChem (Broad Institute)
HIF act: HIF pathway transcriptional activation; activation, % at 7.5 µM (by protocol); 300,000 tested, 0.32% active; U2OS HRE-luciferase reporter, luminescence; normalized: DMSO 0%, desferrioxamine 100%;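 active = mean activation of at least 10% of the iron chelator positive control signal, with at least half of replicates also reaching 10%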
HSF-1 act: increases HSF-1 driven luciferase reporter signal. NIH3T3-HGL HSF-1 luciferase reporter, MG132, 8 h; 100% = twice DMSO control signal. activation, % at 9 µM. 300,000 tested, 1.7% active. AID 504408;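 active = mean replicate activation of at least 50% with a set share of replicates each reaching 50%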;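 also: 0% = median of the neutral control wells and 100% = twice that signal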
HSF1 inh: HSF1 inhibition. activity change, negative = inhibition, % at 7.5 µM (by protocol). NIH3T3-HGL HSE-luciferase, MG132-induced, luminescence 8 h; active compounds read low. AID 2098. 300,000 tested, 0.77% active;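 active = more than half of replicate wells show activity change below -50%, luminescence cut by over half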;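 also: luciferase reports HSF-1 transcriptional activity via heat shock element; 0% = median of DMSO wells and -100% = zero luminescence signal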
Calb FLC: C. albicans growth modulation with fluconazole. C. albicans CaCi-2 (fluconazole-resistant clinical isolate) + fluconazole, Alamar Blue growth, 48 h. growth inhibition, % (no concentration beside the values). 300,000 tested, 0.57% active. AID 1979;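 active = growth inhibition above about 58% in most replicates, limit read from the data, passing the limit was not always enough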;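 also: all wells also contain fluconazole at 8 µg/ml as a sub-toxic cotreatment; 0% = median of DMSO wells and 100% = median of geldanamycin control wells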
T cruzi repl: blocks replication of Trypanosoma cruzi. 300,000 tested, 1.4% active. AID 1885. inhibition, % (concentration not given with the values). T. cruzi beta-gal in NIH3T3, luminescence, 90 h;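 active = mean inhibition across valid replicates above about 55%, limit read from the data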;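 also: signal also drops with host cell toxicity which is not excluded here; 0% = plate median of DMSO wells and 100% = zero luminescence signal; higher percent means less beta-gal luminescence so fewer parasites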
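Assay system: NIH/3T3 host cells with β-galactosidase reporter T. cruzi; input: 5,000 host fibroblasts per well; compound: single 50 nL compound addition per well in DMSO; timing: ≥90 h infection period, 3 h prior cell attachment; measured by: GalScreen β-gal luminescence, detergent lysis, 60 min; evaluation: percent inhibition of parasite-derived β-gal signal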
Starred values were filed as active, the others as inactive. This is a sample that favours compounds with a hit; in the whole collection about 4.4% have one here.

For N#C/C(=C\c1cn(Cc2cccc(F)c2)c2ccccc12)C(=O)NCc1ccco1 the results were HIF act 0.0, HSF-1 act 67.7*, HSF1 inh 43.3, Calb FLC 7.4 and T cruzi repl -9.7.
Screening CSc1ccc(-c2nnn(Cc3ccccn3)n2)cc1 returned HIF act 2.8, HSF-1 act 77.3*, HSF1 inh 44.6, Calb FLC -2.3 and T cruzi repl -2.6.
`COc1ccc(C2=NOC(CN3C(=O)c4ccccc4S3(=O)=O)C2)cc1` (stereo not given) gave HIF act 2.9, HSF-1 act 71.5*, HSF1 inh 39.8, Calb FLC 0.2 and T cruzi repl 0.7.
COc1ccc(OC)c(Nc2c3c(nc4ccccc24)CCC3)c1 was read as HIF act -28.8, HSF-1 act -22.7, HSF1 inh -24.2, Calb FLC 7.0 and T cruzi repl 58.8*.
Screening COc1ccc(-c2cc(C3CCN(C(=O)OC(C)(C)C)CC3)[nH]n2)cc1 returned HIF act -0.3, HSF-1 act -17.5, HSF1 inh -16.7, Calb FLC -7.1 and T cruzi repl -5.1.
For CN(C)CCCN(C(=O)c1cc(-c2cccs2)nc2ccccc12)c1nc2c(F)cccc2s1 the results were HIF act -3.1, HSF-1 act 6.0, HSF1 inh -4.5, Calb FLC -2.6 and T cruzi repl 36.5.
For O=C(CSc1nnnn1-c1cccc2ccccc12)Nc1ccc(N2CCOCC2)c(Cl)c1 the results were HIF act -0.2, HSF-1 act 31.6, HSF1 inh 23.3, Calb FLC -0.6 and T cruzi repl 73.2*.
`C=CCN=C1CC(C)(C)CC(=O)/C1=C(/O)CCC(=O)OC` gave HIF act -0.3, HSF-1 act 5.7, HSF1 inh -4.8, Calb FLC -20.6 and T cruzi repl -3.5.
Screening CCOc1cc(/C=N/NC(=O)Cn2nc([N+](=O)[O-])cc2C)cc(Br)c1OCc1ccccc1C returned HIF act -0.1, HSF-1 act 70.7*, HSF1 inh 27.7, Calb FLC 13.6 and T cruzi repl 57.2*.
For Fc1ccc(Nc2nc(NCc3ccco3)c3ccccc3n2)cc1 the results were HIF act 2.2, HSF-1 act 12.3, HSF1 inh 5.0, Calb FLC -1.9 and T cruzi repl 57.0*.
`N#Cc1cc2c(nc1SCC(=O)Nc1sc3c(c1C#N)CCC3)CCC2` gave HIF act -1.4, HSF-1 act 21.2, HSF1 inh 13.2, Calb FLC 8.4 and T cruzi repl 8.9.
N#C/C(=C\c1ccc(O)c([N+](=O)[O-])c1)c1nc2ccccc2s1 was read as HIF act 0.3, HSF-1 act 20.7, HSF1 inh -5.5, Calb FLC inconclusive and T cruzi repl -9.4.
`CC(=O)Nc1ccc(Cc2nc3c([nH]2)c(=O)n(C)c(=O)n3C)cc1` gave HIF act 0.7, HSF-1 act -15.9, HSF1 inh -5.2, Calb FLC -6.4 and T cruzi repl 4.4.
Screening CC(C)(C)n1nnnc1C(c1cccs1)N(Cc1ccc(Cl)cc1)CC1CCCO1 (stereo not given) returned HIF act -0.2, HSF-1 act -1.8, HSF1 inh 15.6, Calb FLC -2.4 and T cruzi repl 58.2*.
O=[N+]([O-])c1cccnc1NCc1cccs1 was read as HIF act -0.1, HSF-1 act 6.2, HSF1 inh -7.9, Calb FLC -14.0 and T cruzi repl 0.0.
Brc1ccc(CNc2ccc3ncccc3c2)cc1 was read as HIF act 3.7, HSF-1 act 79.4*, HSF1 inh 47.1, Calb FLC 55.2 and T cruzi repl 35.3.
For COc1ccc(C(=O)NCc2nnc(SCC(=O)N3CCCc4ccccc43)o2)cc1OC the results were HIF act 0.3, HSF-1 act 3.7, HSF1 inh 8.7, Calb FLC inconclusive and T cruzi repl -11.5.
C=CCn1cccc(C(=O)Nc2ccc(C)c(C)c2)c1=O was read as HIF act 2.2, HSF-1 act 44.9, HSF1 inh 25.5, Calb FLC -4.6 and T cruzi repl -6.9.
For O=C(CSC1=NCCN1)Nc1cccc(C(F)(F)F)c1 the results were HIF act 2.7, HSF-1 act 67.1*, HSF1 inh 27.6, Calb FLC -2.9 and T cruzi repl 12.3.
`CN(C)C(=O)c1nc2ccccc2s1` gave HIF act 1.0, HSF-1 act -21.8, HSF1 inh -16.7, Calb FLC -9.4 and T cruzi repl -13.0.
